Only some compounds are listed: those with a hit (about 3.4% of all), similar ones and a draw of the others.
JNK3 blocker = JNK3 kinase activity inhibitors, primary screen, biochemical, human, purified enzyme; inhibition, % at 8 µM; Mitogen-activated protein kinase 10 (Homo sapiens), P53779; HTS; 60,000 compounds, 0.61% hits; in the data active means inhibition above about 17%;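 further: 0% = DMSO and 100% = reference inhibitor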
Target sequence (P53779 whole entry, looked up): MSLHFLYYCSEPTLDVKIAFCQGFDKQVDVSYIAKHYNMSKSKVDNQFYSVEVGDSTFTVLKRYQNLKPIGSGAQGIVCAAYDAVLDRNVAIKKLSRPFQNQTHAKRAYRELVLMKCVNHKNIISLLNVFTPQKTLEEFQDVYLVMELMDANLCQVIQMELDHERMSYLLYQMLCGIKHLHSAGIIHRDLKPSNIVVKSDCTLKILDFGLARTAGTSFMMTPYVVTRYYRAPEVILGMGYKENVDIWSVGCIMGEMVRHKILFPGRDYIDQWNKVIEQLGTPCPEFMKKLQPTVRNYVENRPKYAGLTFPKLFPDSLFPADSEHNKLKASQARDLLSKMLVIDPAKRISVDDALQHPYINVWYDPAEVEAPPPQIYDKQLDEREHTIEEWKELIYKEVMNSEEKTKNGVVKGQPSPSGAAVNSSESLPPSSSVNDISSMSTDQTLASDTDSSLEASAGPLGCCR
MKP-1 inh = MKP-1 phosphatase inhibitors, primary screen, biochemical, in vitro; recombinant MKP-1, OMFP hydrolysis fluorescence; inhibition, %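 (compounds tested at a single concentration somewhere between 10 and 100 µM)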; 65,000 compounds, 0.15% hits; AID 374, 2006;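 active means inhibition above about 50%, limit read from the data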;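 further: 0% = DMSO max control wells and 100% = wells with enzyme stopped by NaOH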
Hsp90 inh = tumor Hsp90 inhibitors, primary screen, cell lysate, fluorescence polarization, NCI-N417 lysate; Heat shock protein HSP 90-alpha (Homo sapiens), P07900; Cy3B-geldanamycin FP displacement; inhibition, % at 30 µM; 64,000 compounds, 0.35% hits; AID 429, 2006;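 active means inhibition above 50%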;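 further: 0% = tracer plus lysate wells and 100% = tracer alone without lysate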
SF1 activator = activators of human SF-1, primary screen, cell-based, CHO-K1, Gal4-SF-1 LBD, luciferase luminescence. 65,000 compounds, 1.9% hits. CHO-K1 Gal4-SF-1 LBD luciferase reporter; % increase over DMSO SF-1-specific signal. activation, % at 10 µM. AID 522, 2006;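 active means activation above the mean activation of all tested compounds plus 3 SD, cut at about 50% in these data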
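Assay system – CHO-K1 cells with Gal4–hSF-1 LBD chimera plus Gal4-driven luciferase · Quantity – 4,000 cells per well · Times – compound added 1 h post-seeding, 20 h exposure at 37 °C, 5% CO2 · Measured by – luciferase light emission · Benchmarks – DMSO and mock-transfected background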
Cdc25B block = inhibitors of Cdc25B phosphatase catalytic domain, primary screen, biochemical, OMFP fluorescence; M-phase inducer phosphatase 2 (Homo sapiens), P30305; recombinant Cdc25B, OMFP fluorescence Ex485/Em525; inhibition, %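 (compounds tested at 10 µM final in the well)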; 65,000 compounds, 0.1% hits; AID 368, 2006; in the data active means inhibition above about 50%
RORA act = activators of orphan receptor RORA, primary screen, cell-based, luminescence. Nuclear receptor ROR-alpha (Homo sapiens), P35398. CHO-K1 Gal4-RORA LBD luciferase reporter; percent increase over mock-subtracted basal signal. activation, % at 10 µM. 65,000 compounds, 1.5% hits. AID 560, 2006;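 active means activation above the mean of all tested compounds plus 3 SD, cut at about 49% in these data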;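 further: 0% = DMSO-treated RORA cells and 100% = added signal equal to DMSO minus mock-transfected cells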
* marks the source's active call; other numbers are inactive results.

How did COCC(C)NC(=O)c1cc(-c2cccc(OC)c2)on1 (configuration not stated) do in these assays?
JNK3 blocker: 6; MKP-1 inh: -1; Hsp90 inh: -3; SF1 activator: 71*; Cdc25B block: -11; RORA act: 34

How did CCC(=O)Nc1cccc(-c2nnc(SCC(=O)c3ccccc3)n2C)c1 do in these assays?
JNK3 blocker: 2; MKP-1 inh: 9; Hsp90 inh: -2; SF1 activator: 44; Cdc25B block: -9; RORA act: 61*

What do the screens show for `Cc1cc(C(=O)CNCc2ccco2)c(C)n1-c1ccc(F)cc1`?
JNK3 blocker: -2; MKP-1 inh: -8; Hsp90 inh: -8; SF1 activator: 53*; Cdc25B block: -9; RORA act: 70*

Results for CCOCCn1c(=O)c2c(nc3n2CCN3c2ccc(CC)cc2)n(C)c1=O ?
JNK3 blocker: -4; MKP-1 inh: 31; Hsp90 inh: -2; SF1 activator: -24; Cdc25B block: -6; RORA act: -5

How did Cn1cnc2cc(NC(=O)c3ccco3)ccc21 do in these assays?
JNK3 blocker: 5; MKP-1 inh: -3; Hsp90 inh: -4; SF1 activator: 40; Cdc25B block: 3; RORA act: 27

How did O=C1OC(c2ccccc2)=C/C1=C/N1CCCCC1 do in these assays?
JNK3 blocker: -16; MKP-1 inh: -14; Hsp90 inh: -1; SF1 activator: 22; Cdc25B block: -5; RORA act: 71*

How did CCCc1cc(=O)n2[nH]c(C)cc2n1 do in these assays?
JNK3 blocker: 3; MKP-1 inh: 5; Hsp90 inh: 0; SF1 activator: -10; Cdc25B block: 14; RORA act: 9

What do the screens show for `CCOc1cccc2cc(-c3nnc(NCc4ccco4)s3)c(=O)oc12`?
JNK3 blocker: -3; MKP-1 inh: 35; Hsp90 inh: -2; SF1 activator: 25; Cdc25B block: 2; RORA act: 17

What do the screens show for `Cc1ccc(C)c(NC(=O)C2CC(O)CN2C(=O)OC(C)(C)C)c1` (configuration not stated)?
JNK3 blocker: -10; MKP-1 inh: -3; Hsp90 inh: 0; SF1 activator: 8; Cdc25B block: 28; RORA act: -3

Results for Cc1oc2c(O)c(O)ccc2c(=O)c1-c1ccccc1 ?
JNK3 blocker: -11; MKP-1 inh: -3; Hsp90 inh: 70*; SF1 activator: -16; Cdc25B block: -9; RORA act: -14

Results for O=c1nc2n(c3ccccc13)Cc1ccccc1-2 ?
JNK3 blocker: 1; MKP-1 inh: 4; Hsp90 inh: 1; SF1 activator: 8; Cdc25B block: 8; RORA act: -8

How did Cc1ncoc1C(=O)Nc1cccc(Cl)c1 do in these assays?
JNK3 blocker: 0; MKP-1 inh: 14; Hsp90 inh: -4; SF1 activator: 46; Cdc25B block: -4; RORA act: 33

How did Cc1nc(NC(=O)c2ccccc2)sc1-c1csc(N)n1 do in these assays?
JNK3 blocker: 9; MKP-1 inh: -1; Hsp90 inh: 0; SF1 activator: 32; Cdc25B block: -6; RORA act: 81*

What do the screens show for `COC(=O)Nc1ccc(C)c2nsnc12`?
JNK3 blocker: 5; MKP-1 inh: 2; Hsp90 inh: -3; SF1 activator: -9; Cdc25B block: -7; RORA act: -12

How did CCOC(=O)C1CCCCN1Cc1ccccc1C(F)(F)F (configuration not stated) do in these assays?
JNK3 blocker: -4; MKP-1 inh: 0; Hsp90 inh: 0; SF1 activator: -18; Cdc25B block: -8; RORA act: -13

Results for CCCOc1ccc(S(=O)(=O)n2cc(Br)c(=O)[nH]c2=O)cc1 ?
JNK3 blocker: -7; MKP-1 inh: 19; Hsp90 inh: -2; SF1 activator: 22; Cdc25B block: 3; RORA act: 50*

Results for c1ccc(CCn2nnnc2CN2CCCc3ccccc32)cc1 ?
JNK3 blocker: -4; MKP-1 inh: -4; Hsp90 inh: -2; SF1 activator: 21; Cdc25B block: 19; RORA act: 51*

Results for Cc1ccccc1Cn1cc(S(=O)(=O)CC(=O)Nc2nccs2)c2ccccc21 ?
SF1 activator: 6; RORA act: 6

How did CCn1c(CSc2nnc(-c3ccc4c(c3)OCO4)o2)nc2cc(S(=O)(=O)N(C)C)ccc21 do in these assays?
JNK3 blocker: -1; MKP-1 inh: 32; Hsp90 inh: -4; SF1 activator: -5; Cdc25B block: -7; RORA act: -19

How did CC(=O)N1CCN(c2ccc(NCc3ccc(C)cc3)cc2)CC1 do in these assays?
JNK3 blocker: -13; MKP-1 inh: 10; Hsp90 inh: 28; SF1 activator: -2; Cdc25B block: -8; RORA act: -11

What do the screens show for `Clc1ccc(OCc2nnc(-c3ccccc3Br)o2)cc1`?
JNK3 blocker: -1; MKP-1 inh: -14; Hsp90 inh: -5; SF1 activator: 8; Cdc25B block: 1; RORA act: 17

How did C/C(=N\O)c1ccc2c3ccccc3n(C)c2c1 do in these assays?
JNK3 blocker: 6; MKP-1 inh: -4; Hsp90 inh: -4; SF1 activator: 54*; Cdc25B block: -10; RORA act: 45

Results for Cc1nn(-c2nc3ccccc3s2)c(C)c1Oc1ccccc1O ?
JNK3 blocker: 5; MKP-1 inh: -4; Hsp90 inh: 0; SF1 activator: 58*; Cdc25B block: -3; RORA act: 66*

What do the screens show for `O=C(c1cccc2c1-c1ccccc1/C2=N/O)N1CCCCC1`?
JNK3 blocker: 26*; MKP-1 inh: 11; Hsp90 inh: -4; SF1 activator: 2; Cdc25B block: 4; RORA act: -15

What do the screens show for `CC(C)CC(=O)Nc1ccc2oc(-c3cccnc3)nc2c1`?
JNK3 blocker: 5; MKP-1 inh: 12; Hsp90 inh: -1; SF1 activator: 32; Cdc25B block: 0; RORA act: 46

Results for CCSc1nnc(-c2ccc(Cl)cc2Cl)o1 ?
JNK3 blocker: -8; MKP-1 inh: -2; Hsp90 inh: -3; SF1 activator: 54*; Cdc25B block: -11; RORA act: 40

Results for COc1ccc(-c2nn3c(-c4ccncc4)nnc3s2)cc1OC ?
JNK3 blocker: -15; MKP-1 inh: -5; Hsp90 inh: 5; SF1 activator: 5; Cdc25B block: 7; RORA act: 7

Results for N#CC1=C(N)S[C@H](C(=O)C23CC4CC(CC(C4)C2)C3)[C@H]1c1ccncc1 ?
JNK3 blocker: -9; MKP-1 inh: 16; Hsp90 inh: 0; SF1 activator: 5; Cdc25B block: -1; RORA act: -7
